GFP response vs DMSO data for 39 molecules are collected here from PubChem BioAssay AID504338 (NMMLSC, 2011).

A number with no mark means an inactive call. Activity calls are given as the source filed them.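 How the source made its calls: active means GFP response vs DMSO above 150% with enough events counted; inconclusive means fewer than 70 events counted for a yeast strain; inactive means the rest.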

The test is described as follows: yeast TOR reporter LAP4-GFP retest – cell-based, third cherry pick, flow cytometry, confirmation (AID 504338).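 Further: ratio to plate DMSO wells so 100% equals DMSO level rather than 0%.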 Particulars: S. cerevisiae LAP4-GFP strain, 3 h, at 10 µM, active compounds read high. Put shortly:
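System: Saccharomyces cerevisiae strain expressing LAP4-GFP fusion protein. Quantity: cells at 0.2 OD600. Medium: synthetic complete medium. Read-out basis: median GFP fluorescence as percent of plate DMSO-well average. Signal: high-throughput flow cytometry of GFP, single-cell scatter gate. Schedule: 3 h treatment, 30 °C. Dosing: single compound dose, 10 µM final.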
In general terms: Flow cytometry measures light scatter and fluorescence of single cells or particles in a stream.
With `CCCCC(=O)NCCc1cc2c(OC)ccc(OC)c2[nH]c1=O`, the GFP response vs DMSO was 108%.

Consider `CNc1nc(N)c([N+](=O)[O-])c(Nc2cccc(Cl)c2)n1`, for which the GFP response vs DMSO is 131%. With `Nc1cccc2c1C(=O)c1ccc(Cl)cc1C2=O`, the GFP response vs DMSO is 100%. Then `N#Cc1c(N)nc(N)nc1Nc1ccc(Br)cc1`, with 104%; and `CS(=O)(=O)Oc1ccc(Br)c2cccnc12`, with 104%. For the molecule `Cc1cccc(Nc2cc(=O)[nH]c(=O)[nH]2)c1`, the GFP response vs DMSO is 106%.

For the molecule `Cc1nc(Nc2ccc(Cl)cc2)c(C#N)c(=O)[nH]1`, the GFP response vs DMSO is 107%. For the molecule `C/C(=C\C(=O)c1ccc(C)cc1)Nc1cccc(O)c1`, the GFP response vs DMSO was 106%. Then `C/C(=C\C(=O)c1ccccc1)Nc1cccc(O)c1`, with 107%. As for `Cn1c(=O)c2c(n3cnnc13)-c1ccccc1CC21CCCC1`, the figure is 101%; as for `O=C(Nc1cccc2ccccc12)ON=C1CCCCC1`, 112%. Regarding `CCC(C)Nc1nc(N)c([N+](=O)[O-])c(Nc2ccccc2OC)n1` (centres undefined), the GFP response vs DMSO was 97.2%. Regarding `O=C(N/N=C/c1ccccc1)c1cccc2ccccc12`, the GFP response vs DMSO is 103%. Then `Oc1ccc(Cl)c2cccnc12`, with 110%. As to `CC(=O)CC(=O)Nc1ccc(C(N)=O)cc1`, the GFP response vs DMSO was 101%. As for `C=CCNc1nc(N)c([N+](=O)[O-])c(Nc2ccccc2OC)n1`, the figure is 100%; as for `C/C(=N\NC(=O)c1cccc2ccccc12)c1cccnc1`, 104%. For `Cc1cc(C)c(NC(=O)CC(=O)c2ccccc2)c(Cl)c1`, the GFP response vs DMSO was 100%. On to `CC(=O)NCCOc1cccc2cccnc12`, for which the GFP response vs DMSO is 107%. As for `CC1=CN2C(=N)/C(=C/c3ccc([N+](=O)[O-])o3)C(=O)N=C2S1`, the figure is 3330% (active); as for `Cc1cccc(Nc2cc(=O)[nH]c(=O)[nH]2)c1C`, 101%. On to `O=C(Nc1ccccc1)O/N=C1\CCCCC1c1ccc([N+](=O)[O-])cc1[N+](=O)[O-]` (centres undefined), for which the GFP response vs DMSO is 106%. As for `CC(=O)Nn1cnc2c(c1=O)C1(CCCCC1)Cc1ccccc1-2`, the figure is 106%. As for `Cc1ccc2c(Cl)cc(Cl)c(OCC(=O)O)c2n1`, the figure is 100%; as for `NC(=O)COc1cccc2cccnc12`, 103%; as for `NC(=O)c1ccnc2c(O)cccc12`, 101%. `COc1ccc(OC)c(Nc2nc(NCCC(C)C)nc(N)c2[N+](=O)[O-])c1`: the GFP response vs DMSO is 103%. As for `Cc1nc2c(O)cccc2cc1CO`, the figure is 101%. As for `C/C(=C\C(=O)c1ccccc1)Nc1ccc(O)cc1`, the figure is 101%. For the molecule `CN(C)CCCNc1cc(O)c2ncccc2c1`, the GFP response vs DMSO was 110%.

With `COc1ccc(N/C(C)=C/C(=O)c2ccccc2)cc1`, the GFP response vs DMSO is 104%. As for `COCCCNc1nc(N)c([N+](=O)[O-])c(Nc2cc(OC)ccc2OC)n1`, the figure is 103%; as for `OCCNc1ncnc2ccc(Br)cc12`, 98.6%. Regarding `C[n+]1cccc2c(Br)ccc([O-])c21`, the GFP response vs DMSO is 104%. Turning to `CC(=O)Nc1ccc(-c2nc3ccccc3o2)cc1`, the GFP response vs DMSO was 108%. Then `O=C(N/N=C/c1ccccc1F)c1cccc2ccccc12`, with 104%; and `CCN(CC)c1ncnc2ccc(Br)cc12`, with 101%; and `O=C(/C=C/Nc1cccc(O)c1)c1ccccc1`, with 111%. Then `OCc1ccnc2c(O)cccc12`, with 101%.
